Experimental data from the EternaBench riboswitch data.

Test system: MS2 coat protein
Assay: apparent Kd, MS2 coat protein; higher = weaker binding; RNA-MaP array; FMN 200 µM where present
Summary of the method: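 Designs on Illumina sequencing-chip clusters, transcribed by stalled E. coli RNA polymerase, were exposed to SNAP-549-labelled MS2 coat protein in doubling steps from 0.7 or 1.5 nM up to 3 µM, without and then with constant ligand. The buffer held 100 mM Tris-HCl pH 7.5, 80 mM KCl, 4 mM MgCl2, BSA, DTT, yeast tRNA and Tween-20. Apparent Kd values are medians of filtered per-cluster binding-curve fits to green signal normalised to red-channel RNA signal and control-cluster median Fmax.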

[1] = designed as: OFF switch for flavin mononucleotide, no ligand
[2] = ligand present: flavin mononucleotide, designed as: OFF switch for flavin mononucleotide
[3] = designed as: ON switch for flavin mononucleotide, no ligand
[4] = ligand present: flavin mononucleotide, designed as: ON switch for flavin mononucleotide

Sequence	apparent Kd [1] [nM]	apparent Kd [2] [nM]	apparent Kd [3] [nM]	apparent Kd [4] [nM]
UUAUUCAGAGGAUAUGCGCAUAGAUAAGACUUUUUUUCUUAACAUGAGGAUCACCCAUGUAGAAGGCUGUAAUU	18.4	18.7	–	–
UUAUUGUGAGGAUAUCCAAUAUAUGACAUGAGGAUCACCCAUGUUUCCACUCGUACCUCCGGAGAAGGCACAUUUU	30.8	21.7	–	–
UUAUUUAUACAAGGAUAUCAAUUAUAUACAAUUCCUACAUGAGGAUCACCCAUGUUUUAUUUUUUUGAGAAGGUGUAUUGUCUG	–	–	30.1	32.8
UUCAAAUUCGUAGGAUAUGUAUAUAUUUUCUACAUGAGGAUCACCCAUGUUACCAUUUUUUAUUGACAGAAGGACGUAAUCUAA	–	–	34.6	13.8
UUCAACGAUGAAGGAUAUCUAUGUCCAACAUGAGGAUCACCCAUGUUGAGGAUUACCUAUGUGUAGGAGAAGGUCAAUUUGACU	–	–	7.01	6.51
UUCAGCUUGACAGGAUAUACAUCACUGCGAAAGCAGUGUAUCUUAAUAACAUGAGGAUCACCCAUGUAGAAGGGUCGAGCUGAA	18.4	32.7	–	–
UUCAUGUAAGGAUAUGCGGGCGGGCGCGUUUGUGUUUGUUUGUAGAAGGUACAUGAGGAUCACCCAUGUACUGG	22	68.2	–	–
UUCAUGUGAGGAUAUAGUACUCUUUCUAUUAUUAUUGAGUAUUAGAAGGCACAUGAGGAUCACCCAUGUAGUAC	30.7	16.4	–	–
UUCAUUAACAUGAGGAUCACCCAUGUUGGCCAGUCUCACACCAGAAGGCACGUUGAGCACAACAGUGAGGAUAUGGGUGACAUA	–	–	286	52.9
UUCCUGGUGUAGAAGGAGGCCGAGCUCAAGCGGACGUCCUGAAUUGCGGGCCUAGGAUAUACAUGAGGAUCACCCAUGUACGGA	39.8	111	–	–
UUCGGCAGUGCAGGAUAUCUAGAGAAACACCUAAGAGAAGGGCAAACAUGAGGAUCACCCAUGUUUGGCGUGAGGUGAAGUUAG	5.99	6.02	–	–
UUGACAUUCAAGAAGGGUCACUCUACAUGAGGAUCACCCAUGUCUAUGGACAGGAUAUUGAUCGUCACCUGGUUAGCUUUCGGU	–	–	770	19
UUGAGGUCAGGAUAUGCAUGGCGGGACUUGCGUCGUGGCGUGCAGAAGGGACAUGAGGAUCACCCAUGUGGAGG	176	233	–	–
UUGAUAAAUUAGAAGGCGUGAUAAAAUACAAUAAACAUGAGGAUCACCCAUGUGUACCCAUGUUAUGAGGAUAUAGACAUUUAU	–	–	365	245
UUGAUUAUACAAGGAUAUCUAUUGUAAUUGAGACUUACAUGAGGAUCACCCAUGUUAAUAUUUUUAGAGAAGGUGUAUUUUCAG	–	–	32.3	22.9
UUGCGGUAGGAGAAGGACAGAGGCUUAAUUACAUACAUGAGGAUCACCCAUGUAGGAUAUCCUACCUAACGCGGACUCCUCCAG	7.65	7.83	–	–
UUGGAAAACAUGAGGAUCACCCAUGUGAAGCCGGCUAGUACACAGGAUAUCCAGAACGCCGAGUUGGAGAAGGGUGAUCAGUCG	–	–	38	80.4
UUGGACGUCGUAGGAUAUGUAGGAUAUUCCUACAUGAGGAUCACCCAUGUUGACAAGGAAGAAGGACAGAAGGACGAUGUCCAU	–	–	5.37	3.37
UUGGACGUCGUAGGAUAUGUAGGAUAUUCCUACAUGAGGAUCACCCAUGUUGACAUGGAAGAAGGACAGAAGGCCGAUGUCCAU	–	–	409	4.87
UUGGACGUCGUAGGAUAUGUAGGAUAUUCCUACAUGAGGAUCACCCAUGUUGACAUGGAAGAAGGACAGAUGGACGAUGUCCAU	–	–	298	6.98
UUGGACGUCGUAGGAUAUGUAGGAUAUUCCUACAUGAGGAUCACCCAUGUUGACAUGGACGAAGGACAGAAGGACGAUGUCCAU	–	–	479	134
UUGGACGUCGUCGGAUAUGUAGGAUAUUCCUACAUGAGGAUCACCCAUGUUGACAUGGAAGAAGGACAGAAGGACGAUGUCCAU	–	–	83	4.6
UUGGACGUUGUAGGAUAUGUAGGAUAUUCCUACAUGAGGAUCACCCAUGUUGACAUGGAAGAAGGACAGAAGGACGAUGUCCAU	–	–	277	5.32
UUGGCGCGAUCCUGGGUCUCACAUGAGGAUCACCCAUGUAGAGAGGAUAUGCAUAGGGCCCAUUGGCAGAAGGCUCUACAUGAG	101	47.3	–	–
UUGGGUUUGCGAGGAUAUCGUUUGUGAUUUGAUCGAGAAGGCGCUAUUUAAAUUAUUUUAACAUUACAUGAGGAUCACCCAUGU	–	–	19.1	17.2
UUGGUUGUCGUAGGAUAUGUAGGAUAUUCCUACAUGAGGAUCACCCAUGUUCGCAUGGAAGAAGGACAGAAGGACGAUGACCAA	–	–	1080	10.4
UUGUAGUACGUAGGAUAUCAUUGAGGAUCACCCUGAGAAGGACGUGAGGACAUGAGGAUCACCCAUGUGGAUCACCCAUGUCAU	329	231	–	–
UUGUUCUGAGGAUAUACAUGAGGAUCACCCAUGUGUUUCUGCUAGGAGACUAGCGAAUGUAGAAGGCUGUUCUC	19.4	19.9	–	–

Sequence	apparent Kd [1] [nM]	apparent Kd [2] [nM]	apparent Kd [3] [nM]	apparent Kd [4] [nM]
UUGUUCUGAGGAUAUACAUGAGGAUCACCCAUGUGUUUCUGCUUGGUGUCUUGCGUAUGUAGAAGGCUGUUCUC	36.5	36.3	–	–
UUGUUGUAUGUAGGAUAUGCAUAUUAUUAUUAUGCAGAAGGACAUGAGGAUCACCCAUGUAUAUUAUUAUUAUAUGUUAUAUAU	26	34.2	–	–
UUGUUGUAUGUAGGAUAUGCAUAUUAUUAUUAUGCAGAAGGACAUGAGGAUCACCCAUGUAUGUUAUUAUUAUAUGUUAUAUGU	33.6	42.6	–	–
UUGUUGUAUGUAGGAUAUGCAUAUUAUUAUUGUGCAGAAGGACAUGAGGAUCACCCAUGUAUAUUAUUAUUAUAUGUUAUAUAU	30.6	37.4	–	–
UUGUUGUAUGUAGGAUAUGCAUAUUGUUAUUAUGCAGAAGGACAUGAGGAUCACCCAUGUAUAUUAUUAUUAUAUGUUAUAUAU	23.5	27.8	–	–
UUGUUGUAUGUAGGAUAUGCAUAUUGUUAUUAUGCAGAAGGACAUGAGGAUCACCCAUGUAUGUUAUUAUUAUGUGUUAUGUGU	39.3	63.9	–	–
UUGUUGUGAGGAUAUCCAAUAUAUGACAUGAGGAUCACCCAUGUUUCCACUCGUACCUCCGGAGAAGGCACUUAGU	29.2	27.9	–	–
UUGUUGUGUGGAGGAUAUGCACUAACUGUUAGCGCAGAAGGCCACAUGAGGAUCACCCAUGUCCGGGUUACUGCCUAAGGAGUG	71.9	230	–	–
UUUACAUGAGGAUCACCCAUGUUAAAAUAAUUAAUUAUAAGUGAGGAUAUAUAAUUUAUAAAAUUGUAGAAGGCACUGGGUAUU	–	–	17.4	21.1
UUUACGGGAGGAUAUACAUGAGGAUCACCCAUGUAACGGUGUGUAAUAUAUAUUGCGUGUAGAAGGUUUGUGGG	79.3	78.6	–	–
UUUACGUGAGGAUAUGCGAAUAGUACGUAAGUCAUACAGACGCAGAAGGCACAUGAGGAUCACCCAUGUGAACC	22.7	80.4	–	–
UUUAUAAUAAGAUCAAUUAAUUAACAUGAGGAUCACCCAUGUGAGGAUAUCAGCUCGUGUAGAGCUGAGAAGGCACAAUAUAAG	43.8	69.3	–	–
UUUAUACAUGAGGAUCACCCAUGUCAACAAAGUCGAGGAUAUGGGCAUAUUAUCUUAUUUCCAGAAGGCGAAUUCU	–	–	233	73.3
UUUAUGUCAGGAUAUGAGUCGUAGAACAAUAGUACUACGUCUCAGAAGGGACAUGAGGAUCACCCAUGUGCCUC	40.4	316	–	–
UUUAUGUCAGGAUAUGAUUAGAUCUACUUCGGUAGAUCUAAUCAGAAGGGACAUGAGGAUCACCCAUGUAGUUU	111	226	–	–
UUUCCCUGGCAAGGAUAUCCUGUGCGGUUCCGGCUCGUGUCUGUUACAUGAGGAUCACCCAUGUGGGAGAAGGUGCCUGUGGCU	53.2	232	–	–
UUUGAAUAAGUGAGGAUAUACUGUUAGUAAUGAUUGUAGAAGGUACAUGAGGAUCACCCAUGUUUAUUAUUUAU	21.8	18.3	–	–
UUUGCAUUCCGAGGAUAUUCAGAUAAUAACUACACAUGAGGAUCACCCAUGUGGCGAUAGCCUAGGGAGAAGGCGGUUUGCUUU	–	–	19.7	20.9
UUUGCAUUCCGAGGAUAUUCAUAUAAUAACUACACAUGAGGAUCACCCAUGUGGCGAUAGCCUAGGGAGAAGGCGGUUUGCUUU	–	–	22.8	21.3
UUUGGGAACUCUAUGGGCCGCUACAUGAGGAUCACCCAUGUGCAGGAUAUAGGCGUUACUACCACCUAGAAGGGCACAGAAUGA	32.5	47.6	–	–
UUUGUAUAGGUAGGAUAUACUUUCAAUUUUUUUUUCCUUACAUGAGGAUCACCCAUGUUUACAUUGUAGAAGGACCUCAUUGUU	250	326	–	–
UUUGUCUGUGUGAGGAUAUACUUUGUUUGGUCGUUGUAGAAGGCACAUGAGGAUCACCCAUGUAUUUUGUUGUG	28.7	31.7	–	–
UUUGUUGUUGUGAGGAUAUCGUAGUUAUUUUGAAACGAGAAGGCACAUGAGGAUCACCCAUGUUUGUUGAUGGU	30.7	127	–	–
UUUUAACAUGAGGAUCACCCAUGUCGUUCAAAUCAAGGAUAUCAAGCGUGUGCGCACGCUUGAGAAGGUGAAGCUC	–	–	54.2	191
UUUUAACAUGAGGAUCACCCAUGUGAGGAUAUCGAAAUUUAUAUUAAUAUUAUUUUUACGAGAAGGCACAUUUU	90.3	95.4	–	–
UUUUAACAUGAGGAUCACCCAUGUGAGGAUAUCGAAAUUUAUAUUAAUAUUUAUAAAACGAGAAGGCACAUUUU	104	82.8	–	–
UUUUAACAUGAGGAUCACCCAUGUGAGGAUAUCGAAAUUUAUAUUAAUAUUUAUAUAUCGAGAAGGCACAUUUU	113	97.8	–	–
